Reference: ChEMBL document CHEMBL4033604, “Cytotoxicity and Mechanism of Action of the Marine-Derived Fungal Metabolite Trichodermamide B and Synthetic Analogues” (J Nat Prod, 2017)
The source made the active and inactive calls.

What was measured:
[1] = system: HeLa; assay: Cytotoxicity against human HeLa cells after 48 hrs by SRB assay; format: functional, cell-based
How it was run: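 HeLa cells treated over a concentration range for 48 h; survival by sulforhodamine B staining relative to vehicle control; four-parameter nonlinear regression; IC50 and IC85 as concentrations giving 50% or 85% inhibition of cell density; time-zero cell density marks cytotoxicity threshold; mean ± SEM, n = 4 independent experiments in triplicate.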

[2] = system: HeLa; assay: Induction of double stranded DNA breaks in human HeLa cells assessed as gamma-H2Ax phosphorylation at Ser139 residue at IC50 after 24 hrs by Hoechst 33342 staining-based indirect immunofluorescence microscopic method; format: cell-based
How it was run: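 HeLa exposed 24 h to IC50 concentration or 0.6% DMSO; fixed in ice-cold MeOH 5 min, blocked 10% bovine calf serum 20 min, anti-γH2A.X (Ser139) 2 h then Alexa Fluor 594 secondary 1 h at room temperature; nuclei counterstained Hoechst 33342; foci scored by fluorescence microscopy; n = 2 experiments in duplicate.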

[3] = system: HeLa; assay: Cytotoxicity against human HeLa cells assessed as inhibition of colony formation pretreated for 4 hrs followed by compound washout measured after 10 days by crystal violet staining based assay; format: functional, cell-based
How it was run: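 HeLa plated at 150 cells per dish, exposed 4 h to DMSO or IC85 concentration, washed with PBS, regrown in fresh medium 10 days; fixed, stained with 0.5% crystal violet in 10% methanol, colonies counted; n = 3−5 experiments in duplicate; one-way ANOVA.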

[4] = system: HeLa; assay: Cell cycle arrest in human HeLa cells at IC85 after 4 to 24 hrs by Krishan's reagent staining-based flow cytometric method; format: functional
[5] = system: HeLa; assay: Induction of apoptosis in human HeLa cells assessed as upregulation of cleaved PARP protein levels at IC85 after 24 hrs by Western blot analysis; format: functional, cell-based
How it was run: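 HeLa treated with IC85 concentration or 0.1% DMSO over a 4, 8, 16, 24 h time course; whole-cell lysates (protease inhibitors, 50 mM NaF, 200 μM Na3VO4, 1 mM PMSF), equal protein on 12% Bis-Tris SDS-PAGE, PVDF blot probed for cleaved PARP with GAPDH loading control (1:1000); two independent experiments.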

[6] = system: HeLa; assay: Cell cycle arrest in human HeLa cells assessed as accumulation at G2/M phase at IC85 after 24 hrs by Krishan's reagent staining-based flow cytometric method; format: functional
[7] = system: PC-3; assay: Cytotoxicity against human PC3 cells after 24 to 72 hrs by MTT assay; format: functional, cell-based
[8] = system: CWR22R; assay: Cytotoxicity against human 22Rv1 cells after 24 to 72 hrs by MTT assay; format: functional, cell-based
[9] = Cytotoxicity against mouse lymphoma cells by MTT assay; format: functional, cell-based; conditions: Lymphoma cell
[10] = system: LNCaP; assay: Cytotoxicity against human LNCAP cells after 24 to 72 hrs by MTT assay; format: functional, cell-based
[11] = system: HL-60; assay: Cytotoxicity against human HL60 cells; format: functional, cell-based
[12] = system: A549; assay: Cytotoxicity against human A549 cells; format: functional, cell-based
[13] = system: P388; assay: Cytotoxicity against mouse P388 cells; format: functional, cell-based

SMILES	IC50 [1] [µM]	IC85 [1] [µM]	other results
COc1ccc2cc(N(C)C(=O)C3=NO[C@H]4C=C[C@@H]5O[C@@H]5[C@@]4(O)C3)c(=O)oc2c1OC	> 10	> 10	
COc1ccc2cc(N(C)C(=O)C3=NO[C@H]4[C@H](O)C=C[C@@H](O)[C@@]4(O)C3)c(=O)oc2c1OC [TRICHODERMAMIDE C]	> 10	> 10	
CCOC(=O)C1=NO[C@H]2C=CC=C[C@@]2(O)C1	> 10	> 10	
CCOC(=O)C1=NO[C@H]2C=C[C@@H]3O[C@@H]3[C@@]2(O)C1	> 10	> 10	
CNc1cc2ccc(OC)c(OC)c2oc1=O	> 10	> 10	
COc1ccc2cc(NC(=O)C3=NO[C@H]4CC(=O)C=C[C@@]4(O)C3)c(=O)oc2c1OC (relative stereo)	5.7	12	Activity [2]: inactive; inhibition [3]: inactive; Activity [4]: inactive; Activity [5]: inactive
CCOC(=O)C1=NO[C@H]2CC(=O)[C@@H]3O[C@@H]3[C@@]2(O)C1 (relative stereo)	1.4	3.4	Activity [2]: inactive; inhibition [3]: inactive; Activity [4]: inactive; Activity [5]: inactive
COc1ccc2cc(NC(=O)C3=NO[C@H]4[C@H](O)C=C[C@@H](Cl)[C@@]4(O)C3)c(=O)oc2c1OC [TRICHODERMAMIDE B]	3.1	18	Activity [2]: Active; inhibition [3]: Active
COc1ccc2cc(N)c(=O)oc2c1OC	> 10	> 10	
COc1ccc2cc(N(C)C(=O)C3=NO[C@H]4[C@@H]5O[C@@H]5C=C[C@@]4(O)C3)c(=O)oc2c1OC	> 10	> 10	
CCOC(=O)C1=NO[C@H]2CC(=O)C=C[C@@]2(O)C1	12	32	Activity [2]: inactive; inhibition [3]: Active; Activity [6]: Active
COc1ccc([C@H]2SS[C@@]34C[C@]5(O)[C@H](Cl)C=C[C@@H](O)[C@@H]5ON3C(=O)[C@@H]2N(C)C4=O)c(O)c1OC			IC50 [7]: 0.51 to 5.11 µM; IC50 [8]: 0.51 to 5.11 µM; IC50 [9]: 2 µM; IC50 [10]: 0.51 to 5.11 µM
COc1ccc2cc(N(C)C(=O)C3=NO[C@H]4C=CC=C[C@@]4(O)C3)c(=O)oc2c1OC	> 10	> 10	
COc1ccc2cc(NC(=O)C3=NO[C@H]4CC(=O)[C@@H]5O[C@@H]5[C@@]4(O)C3)c(=O)oc2c1OC	> 10	> 10	
COc1ccc2cc(NC(=O)C3=NO[C@H]4C=CC=C[C@@]4(O)C3)c(=O)oc2c1OC	> 10	> 10	
COc1ccc2cc(NC(=O)C3=NO[C@H]4C=C[C@@H]5O[C@@H]5[C@@]4(O)C3)c(=O)oc2c1OC	> 10	> 10	
COc1ccc2cc(NC(=O)C3=NO[C@H]4[C@H](O)C=C[C@@H](O)[C@@]4(O)C3)c(=O)oc2c1OC [TRICHODERMAMIDE A]	> 10	> 10	IC50 [11]: 89 µM; IC50 [12]: > 100 µM; IC50 [13]: > 100 µM
COc1ccc2cc(NC(=O)[C@@]34C[C@]5(O)[C@@H](C=C[C@@H](O)[C@@H]5ON3)S4)c(=O)oc2c1OC			IC50 [11]: 84 µM; IC50 [12]: > 100 µM; IC50 [13]: > 100 µM
CCOC(=O)C1=NO[C@H]2[C@@H]3O[C@@H]3C=C[C@@]2(O)C1	21	51	Activity [2]: inactive; inhibition [3]: inactive; Activity [4]: inactive; Activity [5]: inactive
